ChEMBL document CHEMBL1138431, “Synthesis and cytotoxic activities of 4,5-diarylisoxazoles” (Bioorg Med Chem Lett, 2007)

Key:
[1] = Cytotoxicity against human […] cells; assay type: functional, cell-based
In short: (§1)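 Cells were grown under previously described culture conditions and tested in an MTT colorimetric assay.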

HeLa = assay: Cytotoxicity against human HeLa cells; assay type: functional, cell-based; in short: as §1
HepG2 [2] = assay: Cytotoxicity against human HepG2 cells; assay type: functional, cell-based; in short: as §1
HepG2 [3] = assay: Cell cycle arrest in human HepG2 cells assessed as accumulation at G2/M phase at 10 nM after 24 hrs relative to control
HepG2 [4] = assay: Cell cycle arrest in human HepG2 cells assessed as accumulation at G0/G1 phase at 10 nM after 24 hrs relative to control
HepG2 [5] = assay: Cell cycle arrest in human HepG2 cells assessed as accumulation at S phase at 10 nM after 24 hrs relative to control

SMILES	IC50 [1]	IC50 (HeLa)	IC50 (HepG2 [2])	Activity (HepG2 [3])	Activity (HepG2 [4])	Activity (HepG2 [5])
COc1ccc(/C=C\c2cc(OC)c(OC)c(OC)c2)cc1O [COMBRETASTATIN A4]	0.01 nM	2.75 nM	0.14 nM	79.3%	1.68%	19%
COc1ccc(-c2cnoc2-c2cc(OC)c(OC)c(OC)c2)cc1N	0.135 nM	0.022 nM	0.065 nM	69.8%	2.81%	27.4%
